The results in this text go back to ChEMBL document CHEMBL1130151, “Curcumin analogs with altered potencies against HIV-1 integrase as probes for biochemical mechanisms of drug action” (J Med Chem, 1997).

What is called pIC50 is the negative decadic logarithm of the IC50, by convention in mol/L.

pIC50: −log10 of the molar value.

The target in assay [1] is T1, Human immunodeficiency virus type 1 integrase (Human immunodeficiency virus 1, UniProt Q7ZJM1). Put plainly: Inhibition of 3'- processing activity of HIV-1 integrase. The gist of the method:
(§1)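 Recombinant HIV-1 integrase (200 nM final) preincubated with inhibitor 30 min at 30 °C in buffer (pH 7.2 MOPS, 7.5 mM MnCl2, 10% DMSO, 50 mM NaCl, BSA, reducing agents, glycerol). Then 20 nM 5′-32P-labeled linear oligonucleotide substrate added, reaction run 1 h more. Products resolved on denaturing 20% polyacrylamide/urea gel. IC50 read from plot of concentration versus percent inhibition.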

Assay [2] addresses T1, Human immunodeficiency virus type 1 integrase. The assay is described as follows: Inhibition of strand transfer activity of HIV-1 integrase. The gist of the method: as §1

T1 sequence (Q7ZJM1 whole entry): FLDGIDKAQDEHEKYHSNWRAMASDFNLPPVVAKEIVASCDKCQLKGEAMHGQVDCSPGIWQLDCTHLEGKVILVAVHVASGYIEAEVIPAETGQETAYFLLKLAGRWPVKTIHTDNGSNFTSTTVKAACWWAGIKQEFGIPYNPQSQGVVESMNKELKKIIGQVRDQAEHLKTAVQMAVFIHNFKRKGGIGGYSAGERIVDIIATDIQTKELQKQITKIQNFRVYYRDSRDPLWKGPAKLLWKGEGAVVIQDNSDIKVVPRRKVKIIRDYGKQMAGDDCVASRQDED

Take `O=C(/C=C/c1ccccc1)CC(=O)/C=C/c1ccccc1`: the pIC50 in assay [1] and in assay [2] was under 3.52 each time.
Turning to `COc1ccc(/C=C/C(=O)CC(=O)/C=C/c2ccc(OC)cc2)cc1`, the pIC50 in assay [1] and in assay [2] was under 3.52 throughout.
Regarding `COc1cc(CCC(=O)CC(=O)CCc2ccc(O)c(OC)c2)ccc1O` [TETRAHYDROCURCUMIN], the pIC50 in assay [1] and in assay [2] was under 3.52 throughout.
On to `O=C(/C=C/c1ccc(O)cc1)CC(=O)/C=C/c1ccc(O)cc1` [BISDEMETHOXYCURCUMIN], for which the values for the pIC50 in assay [1] and in assay [2] were 3.92 and 4.10, respectively.
The like results for `COc1cc(/C=C/C(=O)CC(=O)/C=C/c2ccc(O)c(O)c2)ccc1O` were, in that order, 4.74 and 5.05.
The like results for `O=C(/C=C/c1ccc(O)c(O)c1)O[C@H](Cc1ccc(O)c(O)c1)C(=O)O` [ROSMARINIC ACID] were, in that order, 5.05 and 5.40.
As for `COc1cc(/C=C/C(O)=C/C(=O)/C=C/c2ccc(O)cc2)ccc1O` [DEMETHOXYCURCUMIN], the negative-log IC50 (pIC50) in assay [1] is 3.85; in assay [2], 3.92.
The corresponding values for `COc1cc(/C=C/C(=O)CC(=O)/C=C/c2ccc(O)c(OC)c2)ccc1O` [CURCUMIN] are 3.82 and 3.85.
The corresponding values for `O=C(/C=C/c1ccc(O)c(O)c1)CC(=O)/C=C/c1ccc(O)c(O)c1` are 5.22 and 5.51.
